HTR1E antagonist – 5-HT1E (human) receptor antagonism; hit rate 0.99% among 65,000; AID 571; P28566; CHO 5-HT1E Ga15 NFAT-bla reporter, FRET, antagonist; inhibition, % at 6 µM;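 active = inhibition above a set limit, the mean inhibition across every tested compound plus 3 SD, cut at about 29% in these data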;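 note: signal is the 460 over 535 nm emission ratio of beta-lactamase substrate; 0% = agonist plus DMSO wells and 100% = wells without agonist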
Target sequence (P28566 whole entry, looked up): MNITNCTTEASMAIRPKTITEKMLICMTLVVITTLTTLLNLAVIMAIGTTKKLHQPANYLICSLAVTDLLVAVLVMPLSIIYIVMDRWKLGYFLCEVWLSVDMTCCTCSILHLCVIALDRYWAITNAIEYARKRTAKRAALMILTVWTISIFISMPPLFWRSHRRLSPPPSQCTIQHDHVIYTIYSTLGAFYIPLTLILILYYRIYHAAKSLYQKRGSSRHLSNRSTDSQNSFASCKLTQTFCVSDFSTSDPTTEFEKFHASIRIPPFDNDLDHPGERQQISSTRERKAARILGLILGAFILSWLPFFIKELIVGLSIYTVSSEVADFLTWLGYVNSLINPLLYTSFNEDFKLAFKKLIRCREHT
S1P1 ag-PAM – S1P1 (human) agonism or agonism potentiation. P21453. S1P1 CRE-bla cells, forskolin, beta-lactamase FRET, potentiator mode; S1P1 agonist co-added at EC20, 2 nM; 100% = saturating reference agonist, 0% = basal. activation, % at 9.5 µM. hit rate 0.57% among 56,000;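 active = activation above a cutoff set at the mean activation of all tested compounds plus 3 SD, cut at about 54% in these data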;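 note: forskolin at 4 µM as EC80 and the EC20 agonist is SEW2871; 100% = SEW2871 at its EC100 plus forskolin at EC80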
S1P3 agonist – S1P3 (human) receptor agonism | hit rate 0.1% among 60,000 | S1P3 NFAT-BLA reporter cells, FRET ratio; relative to 1 µM S1P, basal subtracted | Q99500 | activation, % at 4.5 µM | AID 373;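 active = activation above the screen-wide mean plus 3 SD, cut at about 4.5% in these data, passing the limit was not always enough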
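Assay system: CHO cells stably expressing human S1P3, Gα16 and NFAT-β-lactamase reporter. Timing: overnight plating, 4 h compound 37 °C, 2 h substrate RT. Signal: β-lactamase FRET emission ratio 460/535 nm. Measure: percent activation versus median 1 µM S1P response, basal-subtracted, per plate. Repeats: primary screen single test, confirmation screen in triplicate.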
5HT1E ag – activates the human 5-HT1E serotonin receptor. AID 574. CHO 5-HT1E Ga15 NFAT-bla reporter, FRET; 0% DMSO wells, 100% control agonist wells. activation, % at 6 µM. hit rate 0.69% among 65,000;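 active = activation above a set limit, the screen-wide mean activation plus 3 SD, cut at about 8.5% in these data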;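 note: 100% = positive control agonist at 1 µM giving full maximal response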
5HT1a ag – 5-HT1a (human) receptor agonism | P08908 | CHO 5-HT1a Ga15 NFAT-bla reporter, FRET ratio; 0% basal, 100% maximal reference agonist | activation, % at 10 µM | hit rate 0.56% among 65,000 | AID 567;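 active = activation above the screen-wide mean activation plus 3 SD, cut at about 19% in these data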;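 note: 0% = DMSO wells and 100% = 5-CT at EC100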
5-HT1A blocker – antagonists of human 5-HT1a serotonin receptor. P08908. CHO 5-HT1a Ga15 NFAT-bla reporter, antagonist mode. inhibition, % at 10 µM. hit rate 0.68% among 62,000. AID 612;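 active = inhibition above the mean of all tested compounds plus 3 SD, cut at about 43% in these data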;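 note: receptor stimulated by 5-CT agonist at 100 nM near EC80; beta-lactamase reporter measured by ratiometric fluorescence of a cleavable substrate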
Numbers without * were called inactive; . = no result given. Shown are actives, neighbours in structure and some others; about 3% of the full set was active somewhere.

SMILES	HTR1E antagonist	S1P1 ag-PAM	S1P3 agonist	5HT1E ag	5HT1a ag	5-HT1A blocker
CC(C)(C)N1C(=O)Cc2c1nc(N)c1c(N)nc(N3CCCCC3CO)c(C#N)c21 (configuration not stated)	34*	-40	0	0	-1	53*
COC(=O)c1c(C)n(-c2ccc(OC)cc2)c2ccc(O)cc12	6	66*	-1	0	0	35
CC(=O)NC1(c2cccc(F)c2)CCN(C(=O)Nc2ccc(C#N)cc2)CC1	-7	.	.	0	-1	-3
c1ccc(CNc2ncnc3c2cnn3-c2ccccc2)cc1	29*	6	0	0	2	7
c1ccc(CCn2nnnc2C(c2cccnc2)N2CCN(c3ccccc3)CC2)cc1 (configuration not stated)	1	-1	-1	9.9*	-1	9
OC1CCCN(c2c3c(nc4cc(-c5cccc(Cl)c5)nn24)CCC3)C1 (configuration not stated)	38*	.	.	-1	1	7
Cc1cccc(NC(=O)CCNS(=O)(=O)c2cccc3nsnc23)c1	-6	.	.	38*	0	-5
CCc1nc2ccccc2c(NC(=O)CN2CCC(C)CC2)c1C	-2	-3	-1	1	1	1
COc1ccccc1CC(=O)Nc1ccc(O)cc1C(=O)O	-10	.	0	1	1	-10
CCOC(=O)C(O)(NC(=O)c1cccnc1)C(F)(F)F (configuration not stated)	0	8	-1	10*	-2	-2
CC(=O)N1CCc2cc(S(=O)(=O)NCCCN3CCN(Cc4ccccc4)CC3)ccc21	-3	.	.	35*	-1	16
CCCSC1=C(C#N)C(c2ccc(OC)cc2)C2=C(CC(C)(C)CC2=O)N1 (configuration not stated)	50*	-4	0	1	-1	.
CCCCOc1ccc(S(=O)(=O)Nc2cccnc2)cc1	3	85*	-1	0	-4	2
O=C(CCN1CCN(c2ccccc2)CC1)Nc1ccc2c(c1)OCO2	-3	.	-1	-1	9	83*
O=S(=O)(Nc1cccc2cccnc12)c1ccc(S(=O)(=O)N2CCCC2)cc1	32*	23	0	-1	-1	30
CSc1cccc(NC(=O)CSc2nc3ccccc3o2)c1	5	-19	-1	-1	-1	14
Cc1cc(NC(=O)CSc2nc(-c3ccco3)cc(C(F)(F)F)n2)no1	68*	4	-1	-2	-1	59*
O=C(CN1CCc2ccccc2C1)c1cccs1	3	-2	0	0	0	10
Cc1ccc(-c2csc3ncnc(Sc4nnc(CN5CCCCCC5=O)o4)c23)cc1	48*	93*	-2	0	-3	76*
COc1ccc(C(C(=O)OC(C)CN(C)C)c2ccccc2)cc1 (configuration not stated)	2	-8	0	-1	-2	-5
COc1cccc(C2=CC(c3ccc(C)cc3)n3ncnc3N2)c1 (configuration not stated)	29*	4	-1	0	0	29
O=C(NC1CCCCC1)C(c1ccco1)N(Cc1ccco1)C(=O)c1ccco1 (configuration not stated)	-5	9	-1	-1	1	49*
O=S(=O)(c1ccc(OCC(O)CN2CCc3ccccc3C2)cc1)N1CCOCC1 (configuration not stated)	-4	8	2	-1	-1	-1
COC(=O)c1cc(Br)c(=O)n(CCN2CCCCC2)c1	4	5	-1	1	2	17
CCOC(=O)C1=C(N)Oc2cc(C)n(CCc3ccc(OC)c(OC)c3)c(=O)c2C1c1cccnc1 (configuration not stated)	30*	-12	0	-1	-1	0
SMILES	HTR1E antagonist	S1P1 ag-PAM	S1P3 agonist	5HT1E ag	5HT1a ag	5-HT1A blocker
O=C(NCc1ccco1)C(c1cccs1)N(C(=O)Cc1cccs1)c1ccccc1 (configuration not stated)	15	3	-2	-2	-2	52*
COc1ccc(CNc2nc3ccccc3n2CCN2CCCCC2)c(OC)c1	-2	-25	-2	0	1	44*
Cc1ccc(NS(=O)(=O)c2cccc(C(=O)n3ncc(C#N)c3N)c2)c(C)c1	-4	1	0	-1	-1	-5
COc1ccccc1-c1noc(-c2ccccc2)n1	-7	25	0	-1	-2	20
Cn1nnnc1Sc1ncnc2scc(-c3ccc(F)cc3)c12	48*	-4	-1	0	0	34
CCCn1c(C)cc(C(=O)COc2ncnc3sccc23)c1C	-10	-21	0	0	-3	-2
Cc1sc2nc(C(C)Nc3ccccc3N3CCOCC3)[nH]c(=O)c2c1C (configuration not stated)	-8	-18	0	0	0	1
CCOC(=O)CSc1nnc([C@H](Cc2ccccc2)NC(=O)OC(C)(C)C)o1	-9	-6	0	0	0	-17
CCOc1ccccc1N1CCN(Cc2ccc(OC)c(OC)c2)CC1	-3	-1	-1	20*	-2	57*
CCOc1ccc(C2N(c3ccc(F)cc3)C(=O)C3CCCN32)cc1OC (configuration not stated)	1	-1	-2	0	-4	13
CCOC(=O)c1[nH]c(C)c(/C=N/O)c1C	8	5	-2	9.8*	-3	11
O=C(Nc1nc2ccccc2n1CCOc1ccccc1)c1ccco1	0	9	0	0	0	48*
COC(=O)c1ccc(NC(=O)CCn2cccc2)cc1	-6	-7	-1	9.6*	-2	4
COc1cc2c(cc1OC)CN(C(=O)Cc1ccc(OC)c(S(=O)(=O)N3CCOCC3)c1)CC2	6	4	0	25*	-1	-1
CC1(C)CC(c2csc(N)n2)CCO1 (configuration not stated)	-7	-30	1	1	-1	-22
CCS(=O)(=O)N1CCN(Cc2nc3ccccc3c(=O)[nH]2)CC1	-8	.	.	0	-1	-2
Cc1nn(-c2nc3ccccc3s2)c(N)c1-c1ccccc1	18	95*	-1	1	-1	16
Cc1cccc(-n2nnc(C(=O)NCc3ccccn3)c2N)c1	4	-8	0	-1	-1	5
C=CCc1ccccc1OCC(O)CNC (configuration not stated)	-4	-15	0	9.4*	0	7
CC(C)Nc1nc(-c2ccccc2)nc(-n2ccnc2)n1	30*	2	-1	8	-2	36
COC(=O)C1=COC(C)C2CN3CCc4c([nH]c5ccccc45)C3CC12 (configuration not stated)	4	-12	0	3	20*	18

Screening data (PubChem BioAssay)
